Reference: ChEMBL document CHEMBL1770139, “Synthesis of 'clickable' acylhomoserine lactone quorum sensing probes: unanticipated effects on mammalian cell activation” (Bioorg Med Chem Lett, 2011)
The source made the active and inactive calls. No cut-off for these calls is given here.

What was measured:
BMDM = experiment: Induction of PARP cleavage in mouse BMDM cells at 50 uM after 90 mins by Western blot analysis; format: cell-based
How it was run: (§1)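 Primary bone marrow-derived macrophages exposed to alkynyl AHL analogue at 50 μM for 90 minutes. Cell extracts were probed by Western blot for p38 phosphorylation, eIF2α phosphorylation and PARP cleavage.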

[1] = target: Eukaryotic translation initiation factor 2 subunit 1 (Mus musculus) (UniProt Q6ZWX6); experiment: Induction of phosphorylation of eIF2alpha in mouse BMDM cells at 50 uM after 90 mins by Western blot analysis; format: cell-based; how it was run: as §1
Sequence of Eukaryotic translation initiation factor 2 subunit 1 (Mus musculus) (Q6ZWX6 whole entry): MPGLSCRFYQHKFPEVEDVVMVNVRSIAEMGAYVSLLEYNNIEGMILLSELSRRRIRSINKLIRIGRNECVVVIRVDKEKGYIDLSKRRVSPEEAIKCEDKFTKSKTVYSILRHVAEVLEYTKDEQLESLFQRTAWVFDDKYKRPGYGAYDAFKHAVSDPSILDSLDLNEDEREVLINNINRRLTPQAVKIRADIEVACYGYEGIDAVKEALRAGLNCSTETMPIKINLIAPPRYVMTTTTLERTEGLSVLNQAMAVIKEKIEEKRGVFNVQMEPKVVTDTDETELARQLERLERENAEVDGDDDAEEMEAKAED

[2] = target: MAP kinase p38 (Mus musculus) (UniProt P47811+O08911+Q9WUI1+Q9Z1B7); experiment: Induction of phosphorylation of p38 in mouse BMDM cells at 50 uM after 90 mins by Western blot analysis; format: cell-based; how it was run: as §1
Pseudomonas aeruginosa = experiment: Induction of quorum sensing activity in lasI/rhlI-deleted Pseudomonas aeruginosa PAO-JP2 expressing plasmid pKD201 containing a LasI reporter coupled to the luxCDABE assessed as relative luminescence units normalized with respect to cell viability at 1 uM after 4 hrs by autoinducer activity assay
How it was run: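 Autoinducer assay in P. aeruginosa luminescence reporter strain PAO-JP2, a PAO1 lasI/rhlI double mutant carrying luxABCDE.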

| SMILES | Activity [1] | Activity [2] | Activity (BMDM) | Activity (Pseudomonas aeruginosa) |
| --- | --- | --- | --- | --- |
| C#CCCCCC(=O)CC(=O)N[C@H]1CCOC1=O | inactive | inactive | inactive | inactive |
| [N-]=[N+]=NCCCCCCCCCC(=O)CC(=O)N[C@@H]1CCOC1=O | inactive | inactive | inactive | inactive |

More lines, main results first:

| Activity [1] | Activity [2] | SMILES | Activity (BMDM) | Activity (Pseudomonas aeruginosa) |
| --- | --- | --- | --- | --- |
| Active | Active | C#CCCCCCCCCC(=O)CC(=O)N[C@H]1CCOC1=O | Active | Active |
| Active | Active | CCCCCCCCCC(=O)CC(=O)N[C@H]1CCOC1=O | Active | Active |
| Active | Active | [N-]=[N+]=NCCCCCCCCCC(=O)CC(=O)N[C@H]1CCOC1=O | Active | inactive |
